Laboratory results published in ChEMBL document CHEMBL1145326, “Antimycobacterial agents. Novel diarylpyrrole derivatives of BM212 endowed with high activity toward Mycobacterium tuberculosis and low cytotoxicity” (2006).
≈ marks a conversion by molar mass, not a printed value.

Experiments:
Assay type in all cases: functional
[1] = test system: Mycobacterium tuberculosis; experiment: Antibacterial activity against multi drug resistant Mycobacterium tuberculosis 421/96 isolate
Method in brief: (§1)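 MIC against clinical MTB isolates by the macrodilution broth method in Middlebrook broth enriched with 10% ADC. Values are in µg/mL.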

[2] = test system: Mycobacterium tuberculosis; experiment: Antibacterial activity against multi drug resistant Mycobacterium tuberculosis 482/98 isolate; method in brief: as §1
[3] = test system: Mycobacterium tuberculosis; experiment: Antibacterial activity against multi drug resistant Mycobacterium tuberculosis 586/98 isolate; method in brief: as §1
[4] = test system: Mycobacterium tuberculosis; experiment: Antibacterial activity against multi drug resistant Mycobacterium tuberculosis 520/98 isolate; method in brief: as §1
[5] = test system: Mycobacterium tuberculosis; experiment: Antibacterial activity against multi drug resistant Mycobacterium tuberculosis 296/04 isolate; method in brief: as §1
[6] = test system: Mycobacterium tuberculosis; experiment: Antibacterial activity against multi drug resistant Mycobacterium tuberculosis 149/03 isolate; method in brief: as §1
[7] = test system: Mycobacterium tuberculosis; experiment: Antibacterial activity against multi drug resistant Mycobacterium tuberculosis 326/04 isolate; method in brief: as §1
[8] = test system: Mycobacterium tuberculosis; experiment: Antibacterial activity against multi drug resistant Mycobacterium tuberculosis 134/02 isolate; method in brief: as §1
[9] = test system: Mycobacterium tuberculosis; experiment: Antibacterial activity against multi drug resistant Mycobacterium tuberculosis 158/97 isolate; method in brief: as §1
[10] = test system: Mycobacterium tuberculosis; experiment: Antibacterial activity against multi drug resistant Mycobacterium tuberculosis 43/05 isolate; method in brief: as §1
[11] = test system: Mycobacterium tuberculosis; experiment: Antibacterial activity against multi drug resistant Mycobacterium tuberculosis 275/05 isolate; method in brief: as §1

`Cc1ccc(-c2cc(CN3CCSCC3)c(C)n2-c2ccc(F)cc2)cc1` gave an MIC [1] of 0.5 µg/mL (≈ 1.31 µM), an MIC [2] of 0.5 µg/mL (≈ 1.31 µM) and an MIC [3] of 0.5 µg/mL (≈ 1.31 µM). It also gave an MIC [4] of 0.5 µg/mL (≈ 1.31 µM), an MIC [5] of 0.5 µg/mL (≈ 1.31 µM) and an MIC [6] of 0.5 µg/mL (≈ 1.31 µM). For the same compound, the MIC [7] was 32 µg/mL (≈ 84.1 µM), the MIC [8] was 0.5 µg/mL (≈ 1.31 µM) and the MIC [9] was 0.5 µg/mL (≈ 1.31 µM). For the same compound, the MIC [10] was 0.5 µg/mL (≈ 1.31 µM) and the MIC [11] was 0.5 µg/mL (≈ 1.31 µM).

For `Cc1c(CN2CCSCC2)cc(-c2ccc(F)cc2)n1-c1ccccc1F`, the MIC [1] was 2 µg/mL (≈ 5.2 µM), the MIC [2] was 2 µg/mL (≈ 5.2 µM) and the MIC [3] was 2 µg/mL (≈ 5.2 µM). The MIC [4] was 2 µg/mL (≈ 5.2 µM), the MIC [5] was 2 µg/mL (≈ 5.2 µM) and the MIC [6] was 2 µg/mL (≈ 5.2 µM). The MIC [7] was > 32 µg/mL, the MIC [8] was 2 µg/mL (≈ 5.2 µM) and the MIC [9] was 0.5 µg/mL (≈ 1.3 µM). For the same compound, the MIC [10] was 0.5 µg/mL (≈ 1.3 µM) and the MIC [11] was 2 µg/mL (≈ 5.2 µM).
